Results reported in ChEMBL document CHEMBL1221182, “Functional characterization of IRESes by an inhibitor of the RNA helicase eIF4A” (Nat Chem Biol, 2006).
Calls of active or inactive are those of the source. The calls are words filed in the database; no cut-off is given here.

Tests used:
[1] = biological target: Eukaryotic initiation factor 4A-I (Mus musculus, UniProt P60843); assay: Inhibition of eIF4A-mediated cap-dependent protein synthesis in FF-HCV-Ren mRNA transfected Swiss mouse Krebs2 cell extract by [35S]methionine metabolic labeling study
Summary of the method: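 Cell-free translation in Krebs-2 extracts programmed with capped bicistronic FF-HCV-Ren transcript: cap-dependent firefly cistron, HCV IRES-driven renilla cistron. Final mRNA 5 µg ml⁻¹, K⁺ 100 mM, compound titrated. Controls carry a matched final DMSO level. Products labeled with [³⁵S]methionine, separated by 10% SDS-PAGE, and autoradiographed. Luciferase activities are read by luminometer and expressed relative to vehicle reactions.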

[2] = biological target: Eukaryotic initiation factor 4A-I (Homo sapiens) (UniProt P60842); assay: Inhibition of eIF4A RNA-dependent ATPase activity assessed as rate of ATP hydrolysis
Summary of the method: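 Recombinant murine eIF4A_I (4.5 µg) was expressed in E. coli BL21(DE3) and purified by Ni-NTA and Q-Sepharose. It was incubated with 1 µM [γ-³²P]ATP and 2.5 µM poly(U). Hydrolysis was quantified by phosphorimager. Rate was plotted against compound concentration relative to 0.5% DMSO.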

HeLa [3] = assay: Inhibition of protein synthesis in human HeLa cells after 50 mins by [35S]methionine metabolic labeling study; assay type: functional, cell-based
HeLa [4] = assay: Growth inhibition of human HeLa cells at 80 nM after 24 hrs; assay type: functional, cell-based
[5] = biological target: Eukaryotic initiation factor 4A-I (Homo sapiens) (UniProt P60842); assay: Inhibition of eIF4A interaction with mRNA cap structure in presence of 0.6 mM m7 GDP at 50 uM by chemical cross-linking assay
Summary of the method: (§1)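 Oxidized ³²P cap-labelled CAT mRNA was chemically cross-linked in reactions with 0.9 mM ATP. Protein sources were 1 µg recombinant eIF4A_I, 0.7 µg native eIF4F, or an initiation factor preparation. Competitors were 0.6 mM m⁷GDP or GDP; compound was 50 µM. Samples were RNase A-treated, resolved by SDS-PAGE, and autoradiographed.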

Oryctolagus cuniculus = species: Oryctolagus cuniculus; assay: Inhibition of 80S ribosome complex formation in rabbit reticulocyte lysate in presence of 600 uM cyclohexamide assessed as increase in unbound mRNA at 50 uM; assay type: functional
Summary of the method: (§2)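 ³²P-labelled CAT mRNA was incubated 10 min in wheat germ extract or rabbit reticulocyte lysate. Additions were 600 µM cycloheximide, 1 mM GMP-PNP, and 50 µM compound or vehicle. Mixtures were sedimented through 10–30% glycerol gradients at 200,000g for 3.5 h. Fraction radioactivity was measured by scintillation counting.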

Nucleic Acid [6] = assay: Inhibition of PTV-1 IRES-mediated translation in Swiss mouse Krebs2 extract transfected with bicistronic mRNA by [35S]methionine metabolic labeling study; conditions: Porcine teschovirus 1
Summary of the method: (§3)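 In vitro translation in Krebs-2 extracts programmed with capped bicistronic transcripts at 5 µg ml⁻¹ mRNA and 100 mM K⁺ final. Firefly and renilla luciferase activities read by luminometer. Alternatively, [³⁵S]methionine-labelled products were run on 10% SDS gels and autoradiographed. Control reactions held the same final DMSO level as the compound reactions.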

[7] = biological target: Eukaryotic initiation factor 4A (Triticum aestivum) (UniProt P41378); assay: Inhibition of eIF4A-mediated cap-dependent protein synthesis in wheat germ extract transfected with FF-HCV-Ren mRNA by [35S]methionine metabolic labeling study
Summary of the method: (§4)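 Rabbit reticulocyte lysate or wheat germ extract translations were run to kit instructions. Control reactions carried the same final DMSO concentration as the compound-containing reactions.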

HeLa [8] = assay: Disruption of polyribosmes in human HeLa cells at 1 uM after 20 mins; assay type: functional, cell-based
Nucleic Acid [9] = assay: Inhibition of CrPV IRES-mediated translation in Swiss mouse Krebs2 extract transfected with bicistronic mRNA by [35S]methionine metabolic labeling study; summary of the method: as §3
HeLa [10] = assay: Inhibition of protein synthesis in human HeLa cells at 1 uM after 60 mins by [35S]methionine metabolic labeling study; assay type: functional, cell-based
HeLa [11] = assay: Inhibition of protein synthesis in human HeLa cells at 1 uM by [35S]methionine metabolic labeling study; assay type: functional, cell-based
[12] = biological target: Eukaryotic initiation factor 4A-I (Mus musculus) (UniProt P60843); assay: Inhibition of eIF4A-mediated cap-dependent protein synthesis in Swiss mouse Krebs2 extract transfected with FF-HCV-Ren mRNA in presence of recombinant eIF4AIf by [35S]methionine metabolic labeling study
Summary of the method: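 Krebs-2 translation programmed with FF-HCV-Ren mRNA at 5 µg ml⁻¹ mRNA and 100 mM K⁺ final. Conditions were 0.4 µM compound or 0.004% DMSO, with or without 2.2 µM recombinant eIF4A_If. [³⁵S]methionine products were resolved by SDS-PAGE and autoradiographed. Translational efficiency was taken relative to luciferase from vehicle controls. Three experiments; s.e.m.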

Triticum aestivum = assay: Inhibition of 48S ribosome complex formation in wheat germ extract in presence of 1 mM GMP-PNP assessed as increase in unbound mRNA at 50 uM; assay type: functional; summary of the method: as §2
HeLa [13] = assay: Inhibition of RNA synthesis in human HeLa cells assessed as [3H] Uridine incorporation at 1 uM by scintillation counting; assay type: functional, cell-based
HeLa [14] = assay: Inhibition of DNA synthesis in human HeLa cells assessed as [3H] thymidine incorporation at 1 uM by scintillation counting; assay type: functional, cell-based
[15] = biological target: Eukaryotic initiation factor 4A-I (Homo sapiens) (UniProt P60842); assay: Induction of eIF4A to [alpha-32P]ATP cross linking relative to control
Summary of the method: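 [α-³²P]ATP (2.5 µCi) was UV cross-linked to 1 µg recombinant eIF4A_I or 0.7 µg native eIF4F, with 0.5% DMSO or 50 µM compound. Samples were run on SDS-PAGE and autoradiographed at -70 °C for 12 h. Four experiments.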

Nucleic Acid [16] = assay: Inhibition of EMCV IRES-mediated translation in Swiss mouse Krebs2 extract transfected with bicistronic mRNA by [35S]methionine metabolic labeling study; conditions: Encephalomyocarditis virus; summary of the method: as §3
[17] = Inhibition of DED1-mediated helicase activity by helicase assay
Summary of the method: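 Helicase assay used the RNA-1/11 duplex with 25 nM Ded1p and 1 mM ATP. Products were separated on gels, dried, and exposed to film at -80 °C for 12 h.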

[18] = biological target: Eukaryotic initiation factor 4A-I (Homo sapiens) (UniProt P60842); assay: Inhibition of eIF4A RNA binding activity in presence of 0.6 mM m7GDP at 50 uM; summary of the method: as §1
[19] = biological target: Eukaryotic translation initiation factor 4E (Homo sapiens) (UniProt P06730); assay: Inhibition of eIF4E interaction with mRNA cap structure in presence of 0.6 mM m7 GDP at 50 uM by chemical cross-linking assay; summary of the method: as §1
[20] = biological target: Eukaryotic initiation factor 4A-I (Oryctolagus cuniculus) (UniProt P29562); assay: Inhibition of eIF4A-mediated cap-dependent protein synthesis in rabbit reticulocyte lysate transfected with FF-HCV-Ren mRNA by [35S]methionine metabolic labeling study; summary of the method: as §4
Nucleic Acid [21] = assay: Inhibition of polio virus IRES-mediated translation in Swiss mouse Krebs2 extract transfected with bicistronic mRNA by [35S]methionine metabolic labeling study; conditions: Enterovirus C; summary of the method: as §3
[22] = biological target: Eukaryotic translation initiation factor 4B (Homo sapiens) (UniProt P23588); assay: Inhibition of eIF4B interaction with mRNA cap structure in presence of 0.6 mM m7GDP at 50 uM by chemical cross-linking assay; summary of the method: as §1
[23] = biological target: Eukaryotic translation initiation factor 4E (Homo sapiens) (UniProt P06730); assay: Inhibition of eIF4E RNA binding activity in presence of 0.6 mM m7GDP at 50 uM; summary of the method: as §1
[24] = biological target: Eukaryotic initiation factor 4A-I (Mus musculus) (UniProt P60843); assay: Inhibition of eIF4A-mediated cap-dependent translation in Swiss mouse Krebs2 extract transfected with bicistronic mRNA by [35S]methionine metabolic labeling study; summary of the method: as §3
Escherichia coli = assay: Inhibition of eIF4A-mediated cap-dependent protein synthesis in Escherichia coli S30 extract transfected with FF-HCV-Ren mRNA at 50 uM by [35S]methionine metabolic labeling study
[25] = biological target: Eukaryotic initiation factor 4A-I (Homo sapiens) (UniProt P60842); assay: Inhibition of eIF4A binding to 32p cap-labeled mRNA at 50 uM; summary of the method: as §1
[26] = tested on: Internal ribosome entry site (IRES); assay: Inhibition of HCV IRES-mediated protein synthesis in FF-HCV-Ren mRNA transfected Swiss mouse Krebs2 cell extract at 50 uM by [35S]methionine metabolic labeling study; conditions: Hepacivirus hominis; summary of the method: as §3
[27] = biological target: Eukaryotic initiation factor 4A-I (Homo sapiens) (UniProt P60842); assay: Inhibition of eIF4A-mediated helicase activity by helicase assay
Summary of the method: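 Helicase assay used the RNA-1/11 duplex with 0.4 µM recombinant eIF4A_I and 1 mM ATP. Products were separated on gels, dried, and exposed to film at -80 °C for 12 h.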

Chain of Eukaryotic initiation factor 4A-I (Homo sapiens) (P60842 whole entry): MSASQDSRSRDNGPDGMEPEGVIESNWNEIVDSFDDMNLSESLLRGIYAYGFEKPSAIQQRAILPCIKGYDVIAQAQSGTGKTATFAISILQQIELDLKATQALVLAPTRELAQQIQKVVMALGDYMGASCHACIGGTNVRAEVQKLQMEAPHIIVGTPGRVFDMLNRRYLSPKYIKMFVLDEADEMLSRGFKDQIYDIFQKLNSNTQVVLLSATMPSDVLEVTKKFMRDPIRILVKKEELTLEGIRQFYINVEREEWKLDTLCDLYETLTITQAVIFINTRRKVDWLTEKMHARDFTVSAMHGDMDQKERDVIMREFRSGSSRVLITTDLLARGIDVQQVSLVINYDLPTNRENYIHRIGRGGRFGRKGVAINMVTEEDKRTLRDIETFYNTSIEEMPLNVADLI
Chain of Eukaryotic initiation factor 4A-I (P60843 whole entry): as the sequence (P60842 whole entry) above
Chain of Eukaryotic initiation factor 4A-I (Mus musculus) (P60843 whole entry): as the sequence (P60842 whole entry) above
Chain of Eukaryotic translation initiation factor 4E (Homo sapiens) (P06730 whole entry): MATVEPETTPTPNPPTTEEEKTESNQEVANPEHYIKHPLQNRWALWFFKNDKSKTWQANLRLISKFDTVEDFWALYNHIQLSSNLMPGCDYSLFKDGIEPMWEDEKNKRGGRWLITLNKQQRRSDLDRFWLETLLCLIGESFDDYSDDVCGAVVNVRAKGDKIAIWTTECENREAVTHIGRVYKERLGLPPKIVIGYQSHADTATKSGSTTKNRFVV
Chain of Eukaryotic translation initiation factor 4B (Homo sapiens) (P23588 whole entry): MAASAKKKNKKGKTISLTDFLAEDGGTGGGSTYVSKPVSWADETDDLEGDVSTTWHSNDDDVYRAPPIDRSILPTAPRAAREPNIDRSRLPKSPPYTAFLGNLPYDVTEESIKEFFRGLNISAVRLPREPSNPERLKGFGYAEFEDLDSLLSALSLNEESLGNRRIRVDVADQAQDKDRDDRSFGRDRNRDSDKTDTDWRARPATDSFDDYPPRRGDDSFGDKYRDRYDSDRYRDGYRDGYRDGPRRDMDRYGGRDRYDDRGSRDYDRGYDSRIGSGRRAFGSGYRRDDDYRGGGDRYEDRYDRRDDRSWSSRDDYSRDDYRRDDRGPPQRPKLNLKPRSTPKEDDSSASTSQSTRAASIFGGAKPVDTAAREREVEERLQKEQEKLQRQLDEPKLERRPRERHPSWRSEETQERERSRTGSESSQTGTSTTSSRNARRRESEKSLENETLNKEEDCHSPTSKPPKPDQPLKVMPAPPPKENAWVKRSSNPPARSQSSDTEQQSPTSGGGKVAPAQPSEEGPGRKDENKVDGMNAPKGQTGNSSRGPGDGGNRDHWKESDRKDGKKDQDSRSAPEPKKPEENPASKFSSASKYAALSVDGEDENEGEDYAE
Chain of Eukaryotic initiation factor 4A-I (Oryctolagus cuniculus) (P29562 whole entry): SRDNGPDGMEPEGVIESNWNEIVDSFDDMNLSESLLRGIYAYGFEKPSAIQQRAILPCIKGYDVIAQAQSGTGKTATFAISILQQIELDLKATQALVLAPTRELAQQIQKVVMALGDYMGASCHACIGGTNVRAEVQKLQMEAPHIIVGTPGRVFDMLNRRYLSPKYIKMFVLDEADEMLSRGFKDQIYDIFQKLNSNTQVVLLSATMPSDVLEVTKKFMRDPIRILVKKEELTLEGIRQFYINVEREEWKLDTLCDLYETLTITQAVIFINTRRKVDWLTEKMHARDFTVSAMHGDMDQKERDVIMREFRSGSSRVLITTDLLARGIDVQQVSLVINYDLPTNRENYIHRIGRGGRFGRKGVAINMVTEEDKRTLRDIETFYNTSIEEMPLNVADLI
Chain of Eukaryotic initiation factor 4A (Triticum aestivum) (P41378 whole entry): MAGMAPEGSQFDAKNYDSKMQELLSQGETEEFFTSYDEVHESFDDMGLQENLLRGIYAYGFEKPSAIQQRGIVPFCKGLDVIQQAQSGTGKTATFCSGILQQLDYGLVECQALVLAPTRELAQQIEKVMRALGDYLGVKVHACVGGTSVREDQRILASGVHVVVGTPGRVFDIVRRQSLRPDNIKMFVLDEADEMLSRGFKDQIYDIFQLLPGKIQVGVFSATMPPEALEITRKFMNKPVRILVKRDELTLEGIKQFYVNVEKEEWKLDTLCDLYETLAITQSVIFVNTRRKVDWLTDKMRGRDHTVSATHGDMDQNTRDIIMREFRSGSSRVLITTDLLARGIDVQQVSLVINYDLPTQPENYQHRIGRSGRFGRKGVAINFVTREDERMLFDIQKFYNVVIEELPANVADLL

## C[C@H]1C[C@@]2(O[C@H]3C[C@H]4[C@@H]5CC[C@H]6C[C@H](O)[C@H](O)C[C@]6(C)[C@H]5[C@@H](O)C[C@]4(C)[C@H]3[C@@]2(C)O)OC1(C)C
[1]
  IC50: 1700 nM

## C[C@H]1C[C@@]2(O[C@H]3C[C@H]4[C@@H]5CC[C@H]6C[C@H](O)[C@H](OC(=O)CCCC(=O)O)C[C@]6(C)[C@H]5[C@@H](O)C[C@]4(C)[C@H]3[C@@]2(C)O)OC1(C)C
[1]
  IC50: 2600 nM

## CC(=O)O[C@@H]1C[C@@]2(C)[C@@H](CC[C@@H]3[C@@H]2[C@@H](O)C[C@@]2(C)[C@H]3C[C@@H]3O[C@@]4(C[C@H](C)C(C)(C)O4)[C@](C)(O)[C@@H]32)C[C@@H]1O
[1]
  IC50: 1500 nM

## C[C@H]1C[C@]2(O[C@H]3C[C@H]4[C@@H]5CC[C@H]6C[C@H](O)[C@H](O)C[C@]6(C)[C@H]5[C@@H](O)C[C@]4(C)[C@H]3[C@@]2(C)O)OC1(C)C
[1]
  IC50: 19000 nM

## CC(=O)O[C@H]1C[C@@H]2CC[C@@H]3[C@H]([C@@H](O)C[C@@]4(C)[C@H]3C[C@@H]3O[C@]5(C[C@H](C)C(C)(C)O5)[C@](C)(O)[C@@H]34)[C@@]2(C)C[C@H]1O
[1]
  IC50: 52000 nM

## CC(=O)O[C@H]1C[C@@H]2CC[C@@H]3[C@H]([C@@H](O)C[C@@]4(C)[C@H]3C[C@@H]3O[C@@]5(C[C@H](C)C(C)(C)O5)[C@](C)(O)[C@@H]34)[C@@]2(C)C[C@H]1O
[1]
  IC50: 1700 nM

## CC(=O)O[C@@H]1C[C@@]2(C)[C@@H](CC[C@@H]3[C@@H]2[C@@H](O)C[C@@]2(C)[C@H]3C[C@@H]3O[C@]4(C[C@H](C)C(C)(C)O4)[C@](C)(O)[C@@H]32)C[C@@H]1O [EPIHIPPURIN 1]
[1]
  IC50: > 100000 nM

## C[C@H]1C[C@]2(O[C@H]3C[C@H]4[C@@H]5CC[C@H]6C[C@H](O)CC[C@]6(C)[C@H]5[C@@H](O)C[C@]4(C)[C@H]3[C@@]2(C)O)OC1(C)C [EPIHIPPURISTANOL]
[1]
  IC50: > 100000 nM

## CC(=O)O[C@@H]1CC[C@@]2(C)[C@@H](CC[C@@H]3[C@@H]2[C@@H](O)C[C@]24[C@H](O)O[C@]5(C)[C@H]2[C@H](C[C@@H]34)O[C@]52C[C@H](C)C(C)(C)O2)C1 [HIPPURISTANOHEMIACETAL]
[1]
  IC50: 91000 nM

## C[C@H]1C[C@@]2(O[C@H]3C[C@H]4[C@@H]5CC[C@H]6C[C@H](O)CC[C@]6(C)[C@H]5[C@@H](O)C[C@]4(C)[C@H]3[C@@]2(C)O)OC1(C)C [HIPPURISTANOL]
[2]
  inhibition: Active
HeLa [3]
  inhibition: Active
HeLa [4]
  inhibition: Active
[5]
  inhibition: Active
Oryctolagus cuniculus
  inhibition: Active
[1]
  IC50: 400 nM
Nucleic Acid [6]
  inhibition: Active
[7]
  inhibition: Active
HeLa [8]
  inhibition: Active
Nucleic Acid [9]
  inhibition: inactive
HeLa [10]
  inhibition: Active
HeLa [11]
  inhibition: Active
[12]
  inhibition: Active
Triticum aestivum
  inhibition: Active
HeLa [13]
  inhibition: Active
HeLa [14]
  inhibition: Active
[15]
  fold change (FC): 2
Nucleic Acid [16]
  inhibition: Active
[17]
  inhibition: inactive
[18]
  inhibition: Active
[19]
  inhibition: inactive
[20]
  inhibition: Active
Nucleic Acid [21]
  inhibition: Active
[22]
  inhibition: Active
[23]
  inhibition: inactive
[24]
  inhibition: Active
Escherichia coli
  inhibition: Active
[25]
  inhibition: Active
[26]
  inhibition: inactive
[27]
  inhibition: Active
